≈ marks a conversion by molar mass, not a printed value.
Columns and labels:
Streptococcus pneumoniae [1] = assay: Antibacterial activity against Streptococcus pneumoniae ATCC 10015; format: functional
Haemophilus influenzae = assay: Antibacterial activity against Haemophilus influenzae ATCC 51907; format: functional
Staphylococcus aureus [2] = assay: Antibacterial activity against Staphylococcus aureus ATCC 29213 in absence of human serum; format: functional
[3] = Inhibition of Escherichia coli DNA gyrase
[4] = Inhibition of Escherichia coli topoisomerase 4
Staphylococcus aureus [5] = assay: Antibacterial activity against Staphylococcus aureus ATCC 29213 in presence of human serum; format: functional
In short: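 Broth microdilution MIC per CLSI methods (modified), with human serum added to the liquid medium at a final 50% for S. aureus ATCC 29213.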

DNA gyrase = DNA gyrase (Staphylococcus aureus, UniProt P0A0K8+P20831); assay: Inhibition of Staphylococcus aureus DNA gyrase; format: protein-complex assay
Streptococcus pneumoniae [6] = assay: Antibacterial activity against Streptococcus pneumoniae ATCC 6303-infeceted Sprague-Dawley rat assessed as reduction in lung bacterial density at 25 mg/kg, po administered twice at 18 and 26 hrs after bacterial challenge measured at 72 hrs postinfection; format: functional
In short: (§1)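 Male Sprague-Dawley rats (185-224 g), anesthetized, infected intratracheally with 0.2 mL (0.9 × 10⁷ CFU) S. pneumoniae ATCC 6303 serotype 3 grown overnight in enriched broth. Oral dosing in D5W at 18 and 26 h postinfection, 10 per group. Lungs homogenized for CFU at 72 h; mean log₁₀ CFU ± SEM against vehicle controls.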

Streptococcus pneumoniae [7] = assay: Antibacterial activity against Streptococcus pneumoniae ATCC 6303; format: functional
[8] = Half life in Sprague-Dawley rat; format: ADME, organism-based; settings: in vivo
Streptococcus pneumoniae [9] = assay: Antibacterial activity against Streptococcus pneumoniae ATCC 6303-infeceted Sprague-Dawley rat assessed as reduction in lung bacterial density at 50 mg/kg, po administered twice at 18 and 26 hrs after bacterial challenge measured at 72 hrs postinfection; format: functional; in short: as §1
Staphylococcus aureus [10] = assay: Antibacterial activity against Staphylococcus aureus ATCC 29213-infected Sprague-Dawley rat assessed as reduction in bacterial density in thigh tissue at 50 mg/kg, iv administered 2 hrs after bacterial challenge measured at 8 hrs postinfection; format: functional
In short: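 Neutropenic male Sprague-Dawley rats (175-200 g); cyclophosphamide ip 150 mg/kg at day -4 and 50 mg/kg at day -1. Infection was 0.2 mL of 1 × 10⁷ CFU/mL S. aureus ATCC 29213 in saline, im into the thigh. Single iv tail-vein bolus at 2 h postinfection, D5W vehicle. Thighs homogenized for CFU 6 h post-dose; 0 h controls taken at 2 h. Mean log₁₀ CFU ± SEM; one-way ANOVA with Dunnett's test.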

[11] = Bioavailability in Sprague-Dawley rat; format: ADME, organism-based; settings: in vivo
[12] = Clearance in Sprague-Dawley rat; format: ADME, organism-based; settings: in vivo
[13] = Volume of distribution at steady state in Sprague-Dawley rat; format: ADME, organism-based; settings: in vivo, read-out: Vdss

DNA gyrase, sequence (P0A0K8 whole entry): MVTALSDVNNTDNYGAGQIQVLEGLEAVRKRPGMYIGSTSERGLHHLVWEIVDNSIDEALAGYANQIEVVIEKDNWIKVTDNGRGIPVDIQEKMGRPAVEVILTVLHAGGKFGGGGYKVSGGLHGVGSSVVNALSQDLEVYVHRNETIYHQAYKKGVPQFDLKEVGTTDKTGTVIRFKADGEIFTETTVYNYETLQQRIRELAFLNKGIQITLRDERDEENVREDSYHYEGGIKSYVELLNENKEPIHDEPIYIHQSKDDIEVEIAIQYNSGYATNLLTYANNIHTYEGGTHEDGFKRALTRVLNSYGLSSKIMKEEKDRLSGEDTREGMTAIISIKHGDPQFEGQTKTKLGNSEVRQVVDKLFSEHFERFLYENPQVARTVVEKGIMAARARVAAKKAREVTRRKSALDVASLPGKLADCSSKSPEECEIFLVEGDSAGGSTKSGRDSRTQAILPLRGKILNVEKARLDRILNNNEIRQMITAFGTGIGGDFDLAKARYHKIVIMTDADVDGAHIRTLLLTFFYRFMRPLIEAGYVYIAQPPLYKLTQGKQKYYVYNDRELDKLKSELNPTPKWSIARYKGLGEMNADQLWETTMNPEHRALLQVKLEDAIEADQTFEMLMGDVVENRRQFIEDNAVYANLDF
DNA gyrase, sequence (P20831 whole entry): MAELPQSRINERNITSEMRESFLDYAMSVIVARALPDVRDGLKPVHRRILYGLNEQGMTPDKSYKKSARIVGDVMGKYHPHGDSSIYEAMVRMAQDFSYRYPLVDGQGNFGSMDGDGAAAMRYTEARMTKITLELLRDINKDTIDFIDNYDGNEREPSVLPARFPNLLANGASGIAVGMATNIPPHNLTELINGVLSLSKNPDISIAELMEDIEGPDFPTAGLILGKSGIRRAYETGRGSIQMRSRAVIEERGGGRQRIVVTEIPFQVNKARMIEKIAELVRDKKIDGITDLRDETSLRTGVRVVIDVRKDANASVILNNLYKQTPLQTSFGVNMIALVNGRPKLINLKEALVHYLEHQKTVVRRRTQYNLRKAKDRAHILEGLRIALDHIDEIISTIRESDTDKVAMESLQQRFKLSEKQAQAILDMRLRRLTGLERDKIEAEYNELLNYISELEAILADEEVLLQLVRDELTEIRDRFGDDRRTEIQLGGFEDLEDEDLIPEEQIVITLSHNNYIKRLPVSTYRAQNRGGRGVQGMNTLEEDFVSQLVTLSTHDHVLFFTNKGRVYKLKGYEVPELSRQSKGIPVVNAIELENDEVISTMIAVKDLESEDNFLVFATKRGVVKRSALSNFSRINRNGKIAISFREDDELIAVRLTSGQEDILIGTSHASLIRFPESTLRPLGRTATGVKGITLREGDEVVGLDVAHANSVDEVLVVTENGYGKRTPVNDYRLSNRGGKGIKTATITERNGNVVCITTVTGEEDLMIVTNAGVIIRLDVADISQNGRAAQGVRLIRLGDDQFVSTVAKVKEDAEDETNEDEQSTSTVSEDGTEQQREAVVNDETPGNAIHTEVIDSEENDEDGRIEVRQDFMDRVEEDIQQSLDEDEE

SMILES | MIC (Streptococcus pneumoniae [1]) [µg/mL] | MIC (Haemophilus influenzae) [µg/mL] | MIC (Staphylococcus aureus [2]) [µg/mL] | Ki [3] [nM] | Ki [4] [nM] | MIC (Staphylococcus aureus [5]) [µg/mL] | Ki (DNA gyrase) [nM] | log10cfu (Streptococcus pneumoniae [6]) | MIC (Streptococcus pneumoniae [7]) [µg/mL] | half-life [8] [min] | log10cfu (Streptococcus pneumoniae [9]) | log10cfu (Staphylococcus aureus [10]) | bioavailability [11] [%] | clearance [12] [mL/min/kg] | Vd [13] [L/kg]
CCNC(=O)Nc1nc2cc(-c3cccnc3)cc(C(=O)NC)c2[nH]1 | 0.063 (≈ 0.186 µM) | 16 (≈ 47.3 µM) | 16 (≈ 47.3 µM) | 5 | 150 | > 16 | 26 | – | – | – | – | – | – | – | –
CCNC(=O)Nc1nc2cc(-c3cccnc3)cc(-c3ccccn3)c2[nH]1 | 0.004 (≈ 0.0112 µM) | 2 (≈ 5.58 µM) | 0.031 (≈ 0.0865 µM) | < 4 | 14 | 2 | 7 | – | – | – | – | – | – | – | –
CCNC(=O)Nc1nc2cc(-c3cccnc3)cc(-c3ncccc3F)c2[nH]1 | 0.004 (≈ 0.0106 µM) | 1 (≈ 2.66 µM) | 0.031 (≈ 0.0824 µM) | < 4 | 23 | 0.5 | 14 | 4.8 | 0.008 (≈ 0.0213 µM) | 42 | 5.6 | 1.5 | 88.4 | 14.4 | 1.6
CCNC(=O)Nc1nc2cc(-c3cnc(OC)nc3)c(OC)cc2[nH]1 | 0.125 (≈ 0.365 µM) | 4 (≈ 11.7 µM) | 2 (≈ 5.84 µM) | 15 | 680 | 8 | 44 | – | – | – | – | – | – | – | –
CCNC(=O)Nc1nc2cc(-c3cccnc3)c(C)cc2[nH]1 | 0.5 (≈ 1.69 µM) | 16 (≈ 54.2 µM) | 16 (≈ 54.2 µM) | 61 | 1400 | > 16 | 85 | – | – | – | – | – | – | – | –
CCNC(=O)Nc1nc2cc(-c3cccnc3)cc(OCc3ccccc3)c2[nH]1 | 1 (≈ 2.58 µM) | > 16 | 2 (≈ 5.16 µM) | 18 | 390 | > 16 | 35 | – | – | – | – | – | – | – | –
CCNC(=O)Nc1nc2cc(-c3cccnc3)cc(C(=O)OC)c2[nH]1 | 0.016 (≈ 0.0471 µM) | 0.5 (≈ 1.47 µM) | 0.063 (≈ 0.186 µM) | < 4 | 35 | 0.5 | 8 | – | – | – | – | – | – | – | –
CCNC(=O)Nc1nc2cc(-c3cncnc3)cc(-n3cccn3)c2[nH]1 | < 0.008 | 0.25 (≈ 0.718 µM) | 0.031 (≈ 0.089 µM) | < 4 | 58 | 0.25 | 16 | – | – | – | – | – | – | – | –
CCNC(=O)Nc1nc2cc(-c3cccnc3)c(OC)cc2[nH]1 | 2 (≈ 6.42 µM) | > 16 | 16 (≈ 51.4 µM) | 130 | 3500 | > 16 | 190 | – | – | – | – | – | – | – | –
CCNC(=O)Nc1nc2cc(-c3cccnc3)ccc2[nH]1 | 2 (≈ 7.11 µM) | 16 (≈ 56.9 µM) | 16 (≈ 56.9 µM) | 81 | 2300 | > 16 | 130 | – | – | – | – | – | – | – | –
CCNC(=O)Nc1nc2cc(-n3cnc(C(=O)NC4CC4)c3)cc(-n3cccn3)c2[nH]1 | 0.003 (≈ 0.00715 µM) | 0.25 (≈ 0.596 µM) | 0.5 (≈ 1.19 µM) | < 4 | 12 | 4 | 10 | – | – | – | – | – | – | – | –
CCNC(=O)Nc1nc2cc(-c3cccnc3)cc(-c3cccnc3)c2[nH]1 | 0.5 (≈ 1.4 µM) | > 16 | 4 (≈ 11.2 µM) | 6 | 1300 | 16 | 17 | – | – | – | – | – | – | – | –
CO[C@@H]1[C@@H](OC(N)=O)[C@@H](O)[C@H](Oc2ccc3c(O)c(NC(=O)c4ccc(O)c(CC=C(C)C)c4)c(=O)oc3c2C)OC1(C)C [NOVOBIOCIN] | 2 (≈ 3.26 µM) | 0.063 (≈ 0.103 µM) | 0.125 (≈ 0.204 µM) | – | – | > 16 | – | – | – | – | – | – | – | – | –
CCNC(=O)Nc1nc2cc(-c3ccn(C)c(=O)c3)cc(-c3ncccc3F)c2[nH]1 | < 0.008 | 0.125 (≈ 0.308 µM) | 0.016 (≈ 0.0394 µM) | < 4 | 11 | 0.032 | 23 | – | – | – | – | – | – | – | –
CCNC(=O)Nc1nc2cc(-c3ccccc3)ccc2[nH]1 | > 16 | > 16 | > 16 | 400 | 9500 | > 16 | 470 | – | – | – | – | – | – | – | –
CC(=O)NC[C@H]1CN(c2ccc(N3CCOCC3)c(F)c2)C(=O)O1 [LINEZOLID] | – | – | – | – | – | – | – | 2.5 | 0.4 (≈ 1.19 µM) | – | 5.9 | – | – | – | –
CCNC(=O)Nc1nc2cc(-c3cccnc3)c(N3CCCCC3)cc2[nH]1 | 2 (≈ 5.49 µM) | > 16 | 16 (≈ 43.9 µM) | 120 | 3300 | > 16 | 81 | – | – | – | – | – | – | – | –
CCNC(=O)Nc1nc2cc(-c3cccnc3)c(F)cc2[nH]1 | 0.25 (≈ 0.835 µM) | 16 (≈ 53.5 µM) | 1 (≈ 3.34 µM) | 33 | 680 | 16 | 38 | – | – | – | – | – | – | – | –
CCOC(=O)Nc1nc2cc(/C=C/c3ccc(O)cc3)ccc2[nH]1 | > 16 | > 16 | > 16 | 20000 | > 60000 | > 16 | 2000 | – | – | – | – | – | – | – | –
CCNC(=O)Nc1nc2cc(-c3cncnc3)ccc2[nH]1 | 0.5 (≈ 1.77 µM) | 2 (≈ 7.08 µM) | 4 (≈ 14.2 µM) | 20 | 1100 | 4 | 49 | – | – | – | – | – | – | – | –
CCNC(=O)Nc1nc2cc(-n3cnc(C(=O)NC4CC4)c3)cc(-c3ccccn3)c2[nH]1 | 0.002 (≈ 0.00465 µM) | 0.125 (≈ 0.29 µM) | 0.063 (≈ 0.146 µM) | < 4 | 7 | 0.25 | 12 | – | – | – | – | – | – | – | –
CCNC(=O)Nc1nc2cc(-n3cnc(C(=O)NC4CC4)c3)c(F)cc2[nH]1 | 0.063 (≈ 0.17 µM) | 4 (≈ 10.8 µM) | 4 (≈ 10.8 µM) | < 4 | 78 | 8 | 10 | – | – | – | – | – | – | – | –
CCNC(=O)Nc1nc2cc(-c3cccnc3)cc(-n3cccn3)c2[nH]1 | 0.008 (≈ 0.023 µM) | 1 (≈ 2.88 µM) | 0.063 (≈ 0.181 µM) | < 4 | 46 | 4 | 15 | – | – | – | – | – | – | – | –

Reference: ChEMBL document CHEMBL1139395 (J Med Chem, 2008)
